In ChEMBL document CHEMBL5058577, “EUbOPEN Chemogenomics Library 2 (Multiplex)” (2022):

Test system: Fibroblast
Assay: Multiplex assay against human fibroblast
Format: toxicity, cell-based
How it was run: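 Live cells were stained at seeding with Hoechst33342, BioTracker Green Microtubule Cytoskeleton Dye, MitoTracker Red and Annexin V Alexa Fluor 680, then imaged on a CQ1 microscope at 37°C and 5% CO2 after compound addition. CellPathfinder machine-learning gating split cells into Hoechst high-intensity objects or normal cells. Normal cells were split into healthy, pyknosed or fragmented nuclei, and pyknosed cells into mitotic or apoptotic. Tubulin, mitochondrial-mass and membrane-permeability phenotypes are per cents of healthy-nucleus cells.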

[1] = 12 h, 1 µM, compound concentration 1 uM, replicate 1
[2] = 12 h, 1 µM, compound concentration 1 uM, replicate 2
[3] = 12 h, 10 µM, compound concentration 10 uM, replicate 1
[4] = 12 h, 10 µM, compound concentration 10 uM, replicate 2
[5] = 24 h, 1 µM, compound concentration 1 uM, replicate 1
[6] = 24 h, 1 µM, compound concentration 1 uM, replicate 2
[7] = 24 h, 10 µM, compound concentration 10 uM, replicate 1
[8] = 24 h, 10 µM, compound concentration 10 uM, replicate 2
[9] = 48 h, 1 µM, compound concentration 1 uM, replicate 1
[10] = 48 h, 1 µM, compound concentration 1 uM, replicate 2
[11] = 48 h, 10 µM, compound concentration 10 uM, replicate 1
[12] = 48 h, 10 µM, compound concentration 10 uM, replicate 2

## COCCCN1CCC(NC(=O)c2cc(Cl)c(N)c3c2OCC3)CC1 [PRUCALOPRIDE]
[1]
  Population Apoptotic (%): 33%
  Population Fragmented Nuclei (%): 20%
  Population Healthy Nuclei (%): 62%
  Population Hoechst High Intensity Objects (%): 3%
  Population Membrane Permeable-Phenotype (%): 0%
  Population Mitochondria Different-Phenotype (%): 3%
  Population Mitotic Cells (%): 66%
  Population Normal (%): 96%
  Population Pyknosed Nuclei (%): 16%
  Population Tubulin-Different-Phenotype (%): 30%
  Total Cell Count: 132
[2]
  Population Apoptotic (%): 48%
  Population Fragmented Nuclei (%): 31%
  Population Healthy Nuclei (%): 48%
  Population Hoechst High Intensity Objects (%): 4%
  Population Membrane Permeable-Phenotype (%): 5%
  Population Mitochondria Different-Phenotype (%): 8%
  Population Mitotic Cells (%): 52%
  Population Normal (%): 95%
  Population Pyknosed Nuclei (%): 20%
  Population Tubulin-Different-Phenotype (%): 51%
  Total Cell Count: 130
[3]
  Population Apoptotic (%): 30%
  Population Fragmented Nuclei (%): 12%
  Population Healthy Nuclei (%): 66%
  Population Hoechst High Intensity Objects (%): 0%
  Population Membrane Permeable-Phenotype (%): 1%
  Population Mitochondria Different-Phenotype (%): 7%
  Population Mitotic Cells (%): 70%
  Population Normal (%): 99%
  Population Pyknosed Nuclei (%): 20%
  Population Tubulin-Different-Phenotype (%): 31%
  Total Cell Count: 144
[4]
  Population Apoptotic (%): 35%
  Population Fragmented Nuclei (%): 28%
  Population Healthy Nuclei (%): 46%
  Population Hoechst High Intensity Objects (%): 11%
  Population Membrane Permeable-Phenotype (%): 7%
  Population Mitochondria Different-Phenotype (%): 3%
  Population Mitotic Cells (%): 64%
  Population Normal (%): 88%
  Population Pyknosed Nuclei (%): 25%
  Population Tubulin-Different-Phenotype (%): 55%
  Total Cell Count: 153
[5]
  Population Apoptotic (%): 48%
  Population Fragmented Nuclei (%): 20%
  Population Healthy Nuclei (%): 57%
  Population Hoechst High Intensity Objects (%): 2%
  Population Membrane Permeable-Phenotype (%): 0%
  Population Mitochondria Different-Phenotype (%): 3%
  Population Mitotic Cells (%): 51%
  Population Normal (%): 97%
  Population Pyknosed Nuclei (%): 21%
  Population Tubulin-Different-Phenotype (%): 25%
  Total Cell Count: 136
[6]
  Population Apoptotic (%): 72%
  Population Fragmented Nuclei (%): 36%
  Population Healthy Nuclei (%): 49%
  Population Hoechst High Intensity Objects (%): 7%
  Population Membrane Permeable-Phenotype (%): 7%
  Population Mitochondria Different-Phenotype (%): 4%
  Population Mitotic Cells (%): 27%
  Population Normal (%): 92%
  Population Pyknosed Nuclei (%): 14%
  Population Tubulin-Different-Phenotype (%): 50%
  Total Cell Count: 138
[7]
  Population Apoptotic (%): 63%
  Population Fragmented Nuclei (%): 10%
  Population Healthy Nuclei (%): 74%
  Population Hoechst High Intensity Objects (%): 6%
  Population Membrane Permeable-Phenotype (%): 1%
  Population Mitochondria Different-Phenotype (%): 6%
  Population Mitotic Cells (%): 36%
  Population Normal (%): 93%
  Population Pyknosed Nuclei (%): 15%
  Population Tubulin-Different-Phenotype (%): 30%
  Total Cell Count: 128
[8]
  Population Apoptotic (%): 30%
  Population Fragmented Nuclei (%): 24%
  Population Healthy Nuclei (%): 57%
  Population Hoechst High Intensity Objects (%): 5%
  Population Membrane Permeable-Phenotype (%): 11%
  Population Mitochondria Different-Phenotype (%): 3%
  Population Mitotic Cells (%): 69%
  Population Normal (%): 94%
  Population Pyknosed Nuclei (%): 18%
  Population Tubulin-Different-Phenotype (%): 56%
  Total Cell Count: 148
[9]
  Population Apoptotic (%): 50%
  Population Fragmented Nuclei (%): 25%
  Population Healthy Nuclei (%): 60%
  Population Hoechst High Intensity Objects (%): 4%
  Population Membrane Permeable-Phenotype (%): 2%
  Population Mitochondria Different-Phenotype (%): 3%
  Population Mitotic Cells (%): 50%
  Population Normal (%): 95%
  Population Pyknosed Nuclei (%): 14%
  Population Tubulin-Different-Phenotype (%): 38%
  Total Cell Count: 146
[10]
  Population Fragmented Nuclei (%): 36%
  Population Healthy Nuclei (%): 49%
  Population Hoechst High Intensity Objects (%): 2%
  Population Membrane Permeable-Phenotype (%): 3%
  Population Mitochondria Different-Phenotype (%): 6%
  Population Normal (%): 97%
  Population Pyknosed Nuclei (%): 13%
  Population Tubulin-Different-Phenotype (%): 53%
  Total Cell Count: 132
[11]
  Population Apoptotic (%): 64%
  Population Fragmented Nuclei (%): 22%
  Population Healthy Nuclei (%): 66%
  Population Hoechst High Intensity Objects (%): 2%
  Population Membrane Permeable-Phenotype (%): 1%
  Population Mitochondria Different-Phenotype (%): 6%
  Population Mitotic Cells (%): 35%
  Population Normal (%): 97%
  Population Pyknosed Nuclei (%): 10%
  Population Tubulin-Different-Phenotype (%): 38%
  Total Cell Count: 136
[12]
  Population Apoptotic (%): 62%
  Population Fragmented Nuclei (%): 34%
  Population Healthy Nuclei (%): 48%
  Population Hoechst High Intensity Objects (%): 6%
  Population Membrane Permeable-Phenotype (%): 7%
  Population Mitochondria Different-Phenotype (%): 7%
  Population Mitotic Cells (%): 37%
  Population Normal (%): 93%
  Population Pyknosed Nuclei (%): 17%
  Population Tubulin-Different-Phenotype (%): 57%
  Total Cell Count: 146

## COCCn1c(C)c(C)s/c1=N\C(=O)C1C(C)(C)C1(C)C
[1]
  Population Apoptotic (%): 43%
  Population Fragmented Nuclei (%): 18%
  Population Healthy Nuclei (%): 69%
  Population Hoechst High Intensity Objects (%): 0%
  Population Membrane Permeable-Phenotype (%): 0%
  Population Mitochondria Different-Phenotype (%): 7%
  Population Mitotic Cells (%): 56%
  Population Normal (%): 99%
  Population Pyknosed Nuclei (%): 11%
  Population Tubulin-Different-Phenotype (%): 34%
  Total Cell Count: 136
[2]
  Population Apoptotic (%): 40%
  Population Fragmented Nuclei (%): 22%
  Population Healthy Nuclei (%): 57%
  Population Hoechst High Intensity Objects (%): 4%
  Population Membrane Permeable-Phenotype (%): 1%
  Population Mitochondria Different-Phenotype (%): 5%
  Population Mitotic Cells (%): 60%
  Population Normal (%): 95%
  Population Pyknosed Nuclei (%): 19%
  Population Tubulin-Different-Phenotype (%): 32%
  Total Cell Count: 133
[3]
  Population Apoptotic (%): 64%
  Population Fragmented Nuclei (%): 19%
  Population Healthy Nuclei (%): 59%
  Population Hoechst High Intensity Objects (%): 2%
  Population Membrane Permeable-Phenotype (%): 1%
  Population Mitochondria Different-Phenotype (%): 14%
  Population Mitotic Cells (%): 35%
  Population Normal (%): 97%
  Population Pyknosed Nuclei (%): 20%
  Population Tubulin-Different-Phenotype (%): 56%
  Total Cell Count: 167
[4]
  Population Apoptotic (%): 37%
  Population Fragmented Nuclei (%): 38%
  Population Healthy Nuclei (%): 40%
  Population Hoechst High Intensity Objects (%): 6%
  Population Membrane Permeable-Phenotype (%): 13%
  Population Mitochondria Different-Phenotype (%): 8%
  Population Mitotic Cells (%): 62%
  Population Normal (%): 93%
  Population Pyknosed Nuclei (%): 21%
  Population Tubulin-Different-Phenotype (%): 64%
  Total Cell Count: 120
[5]
  Population Apoptotic (%): 64%
  Population Fragmented Nuclei (%): 15%
  Population Healthy Nuclei (%): 72%
  Population Hoechst High Intensity Objects (%): 2%
  Population Membrane Permeable-Phenotype (%): 1%
  Population Mitochondria Different-Phenotype (%): 5%
  Population Mitotic Cells (%): 35%
  Population Normal (%): 97%
  Population Pyknosed Nuclei (%): 11%
  Population Tubulin-Different-Phenotype (%): 38%
  Total Cell Count: 122
[6]
  Population Apoptotic (%): 54%
  Population Fragmented Nuclei (%): 28%
  Population Healthy Nuclei (%): 54%
  Population Hoechst High Intensity Objects (%): 3%
  Population Membrane Permeable-Phenotype (%): 5%
  Population Mitotic Cells (%): 45%
  Population Normal (%): 96%
  Population Pyknosed Nuclei (%): 17%
  Population Tubulin-Different-Phenotype (%): 37%
  Total Cell Count: 132
[7]
  Population Apoptotic (%): 68%
  Population Fragmented Nuclei (%): 20%
  Population Healthy Nuclei (%): 59%
  Population Hoechst High Intensity Objects (%): 4%
  Population Membrane Permeable-Phenotype (%): 0%
  Population Mitochondria Different-Phenotype (%): 15%
  Population Mitotic Cells (%): 31%
  Population Normal (%): 95%
  Population Pyknosed Nuclei (%): 19%
  Population Tubulin-Different-Phenotype (%): 61%
  Total Cell Count: 154
[8]
  Population Apoptotic (%): 33%
  Population Fragmented Nuclei (%): 40%
  Population Healthy Nuclei (%): 36%
  Population Hoechst High Intensity Objects (%): 3%
  Population Membrane Permeable-Phenotype (%): 11%
  Population Mitochondria Different-Phenotype (%): 19%
  Population Mitotic Cells (%): 66%
  Population Normal (%): 96%
  Population Pyknosed Nuclei (%): 23%
  Population Tubulin-Different-Phenotype (%): 66%
  Total Cell Count: 120
[9]
  Population Apoptotic (%): 60%
  Population Fragmented Nuclei (%): 23%
  Population Healthy Nuclei (%): 63%
  Population Hoechst High Intensity Objects (%): 4%
  Population Membrane Permeable-Phenotype (%): 0%
  Population Mitochondria Different-Phenotype (%): 4%
  Population Mitotic Cells (%): 40%
  Population Normal (%): 95%
  Population Pyknosed Nuclei (%): 12%
  Population Tubulin-Different-Phenotype (%): 43%
  Total Cell Count: 123
[10]
  Population Fragmented Nuclei (%): 31%
  Population Healthy Nuclei (%): 56%
  Population Hoechst High Intensity Objects (%): 7%
  Population Membrane Permeable-Phenotype (%): 2%
  Population Normal (%): 92%
  Population Pyknosed Nuclei (%): 11%
  Population Tubulin-Different-Phenotype (%): 45%
  Total Cell Count: 140
[11]
  Population Apoptotic (%): 75%
  Population Fragmented Nuclei (%): 23%
  Population Healthy Nuclei (%): 56%
  Population Hoechst High Intensity Objects (%): 7%
  Population Membrane Permeable-Phenotype (%): 0%
  Population Mitochondria Different-Phenotype (%): 22%
  Population Mitotic Cells (%): 25%
  Population Normal (%): 92%
  Population Pyknosed Nuclei (%): 20%
  Population Tubulin-Different-Phenotype (%): 67%
  Total Cell Count: 151
[12]
  Population Apoptotic (%): 58%
  Population Fragmented Nuclei (%): 49%
  Population Healthy Nuclei (%): 34%
  Population Hoechst High Intensity Objects (%): 8%
  Population Membrane Permeable-Phenotype (%): 14%
  Population Mitochondria Different-Phenotype (%): 11%
  Population Mitotic Cells (%): 41%
  Population Normal (%): 91%
  Population Pyknosed Nuclei (%): 16%
  Population Tubulin-Different-Phenotype (%): 65%
  Total Cell Count: 111
